Drawing on ChEMBL document CHEMBL1137812, “Leishmanicidal and antiplasmodial activity of constituents of Smirnowia iranica” (J Nat Prod, 2002), this text covers IC50 and Activity for seven compounds.

pIC50: −log10 of the molar value.

Data set [1] relates to Leishmania infantum. Nature of the data set: Antileishmanial activity against Leishmania infantum D.SCH amastigotes infected in mouse RAW 264.7 cells after 72 hrs by MTT assay. The class given is functional, organism-based. The essentials:
(§1)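 RAW 264.7 macrophages infected in vitro with stationary-phase promastigotes, seeded at 1 × 10^5 cells per well in RPMI with 10% fetal calf serum and held 24 h at 37 °C for amastigote transformation. Compounds added, duplicate wells, 72 h at 37 °C. Cells lysed with 0.008% SDS, then post-lysis medium added and plates held 3-4 days at 25 °C. Recovered promastigotes quantified by MTT.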

A short description of data set [2]: Toxicity in human erythrocytes assessed as formation of echinocytes and ghost cells at 130 to 300 uM after 48 hrs by Giemsa staining. The class given is cell-based. Conditions: erythrocyte.
The nature of data set [3]: Toxicity in human erythrocytes assessed as morphological changes at IC50 after 48 hrs by Giemsa staining. The class given is cell-based. Conditions: erythrocyte.
For data set [4], the system named is Leishmania infantum. The experiment in a line: Antileishmanial activity against Leishmania infantum D.SCH promastigotes after 96 hrs by MTT assay. The class given is functional, organism-based. In short, it runs like this: (§2)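 Promastigotes recovered from liquid-nitrogen cryopreservation were exposed to compounds for 96 h. Parasite viability was read by MTT.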
In general terms: Tetrazolium dyes change colour on reduction, which living cells bring about.

Data set [5] concerns Leishmania donovani. Nature of the data set: Antileishmanial activity against Leishmania donovani LV9 amastigotes infected in mouse RAW 264.7 cells after 72 hrs by MTT assay. The format is functional, organism-based. In short, it runs like this: as §1
The test system of the next data set is Plasmodium falciparum. Nature of the data set: Antiplasmodial activity against chloroquine-sensitive Plasmodium falciparum 3D7 after 48 hrs as reduced [3H]phenylalanine uptake.
The next data set concerns RAW264.7. Nature of the data set: Cytotoxicity against mouse macrophage RAW264.7 cells after 48 hrs by MTT assay. As to conditions: RAW264.7, 48 h. The format is cell-based. The essentials: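 Noninfected RAW 264.7 cells were run in parallel with the intracellular amastigote assay and exposed to compounds for 48 h. Viable cells were quantified by MTT.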
For data set [6], the system named is Leishmania donovani. Nature of the data set: Antileishmanial activity against Leishmania donovani LV9 promastigotes after 96 hrs by MTT assay. The format is functional, organism-based. Conditions: LV9, 96 h. In short, it runs like this: as §2
A further data set has as its system Leishmania major. The experiment in a line: Antileishmanial activity against Leishmania major LV39 promastigotes after 96 hrs by MTT assay. The format is functional, organism-based. As to conditions: LV39, 96 h. The essentials: as §2
Data set [7] in a line: Toxicity in human erythrocytes assessed as morphological changes up to 67 uM after 48 hrs by Giemsa staining. The class given is cell-based. As to conditions: erythrocyte.

The term pIC50 denotes −log10 of the IC50, conventionally taken in molar units. Read a high pIC50 as a low IC50. For the compound `COc1ccc([C@@H]2COc3c(ccc4c3C=CC(C)(C)O4)C2)c(OC)c1O` [GLYASPERIN H], the negative-log IC50 (pIC50) in the data set with Leishmania infantum [1] is 4.05; in the data set with Leishmania infantum [4] it was 4.85; in the data set with Leishmania donovani [5], 4.11; in the data set on Plasmodium falciparum, 4.48; in the data set with RAW264.7, 3.76; in the data set on Leishmania donovani [6] it was 4.60. This compound gave a negative-log IC50 (pIC50) in the data set on Leishmania major of 4.63. The Activity result was “Toxic” in data set [2] and “Non-toxic” in data set [3].
With `C/C=C/c1cc(O)c(OC)c(OC)c1`, the negative logarithm of the IC50 (pIC50) with Leishmania infantum [1] was under 3.10; in the data set on Leishmania infantum [4] it was 3.57; in the data set with Leishmania donovani [5], under 3.10; with Plasmodium falciparum, under 3.70; with RAW264.7, 3.55; with Leishmania donovani [6], 3.40. This compound also had a negative-log IC50 (pIC50) in the data set with Leishmania major of 3.43.
With `C[C@@H]1[C@H](O)[C@@H](C)/C=C/C=C/C=C/C=C/C=C/C=C/C=C/[C@H](O[C@@H]2O[C@H](C)[C@@H](O)[C@H](N)[C@@H]2O)C[C@@H]2O[C@](O)(C[C@@H](O)C[C@@H](O)[C@H](O)CC[C@@H](O)C[C@@H](O)CC(=O)O[C@H]1C)C[C@H](O)[C@H]2C(=O)O` [AMPHOTERICIN B], the pIC50 was 7.40 in the data set on Leishmania infantum [1], 7.70 in the data set with Leishmania infantum [4], 7.40 in the data set with Leishmania donovani [5] and 7.52 in the data set on Leishmania major.
In the case of `COc1ccc([C@@H]2COc3c(ccc4occc34)C2)c(OC)c1O` [SMIRANICIN], the pIC50 in the data set with Leishmania infantum [1] was 4.09; in the data set on Leishmania infantum [4], 4.95; in the data set on Leishmania donovani [5] it was 3.95; in the data set with Plasmodium falciparum, 4.24; in the data set on RAW264.7, 3.71; in the data set on Leishmania donovani [6] it was 4.64. In the data set on Leishmania major, this compound gave a pIC50 of 4.76. Besides, the figures for the Activity entry in data set [2] and in data set [3] were “Toxic” and “Non-toxic”, respectively.
In the case of `C/C=C/C1=C(OC)C(=O)C(OC)=C(OC)C1=O`, the negative logarithm of the IC50 (pIC50) with Leishmania infantum [1] is under 3.10; in the data set with Leishmania infantum [4] it was 4.13; in the data set on Leishmania donovani [5] it was under 3.10; in the data set with Plasmodium falciparum it was under 3.70; in the data set on RAW264.7 it was 3.59; in the data set with Leishmania donovani [6], 4.01. In the data set with Leishmania major, this compound gave a negative-log IC50 (pIC50) of 4.14.
`C/C=C/c1cc(OC)c(OC)c(O)c1OC`: the pIC50 in the data set on Leishmania infantum [1] is under 3.10; with Leishmania infantum [4], 3.70; with Leishmania donovani [5] it was 3.23; in the data set on Plasmodium falciparum it was under 3.70; with RAW264.7, 3.90; in the data set on Leishmania donovani [6], 3.63. The same compound showed a pIC50 in the data set with Leishmania major of 3.41.
`COc1ccc([C@@H]2COc3c(ccc(O)c3CC=C(C)C)C2)c(OC)c1O`: the pIC50 in the data set with Leishmania infantum [1] is 3.96; in the data set with Leishmania infantum [4], 5.04; with Leishmania donovani [5], 4.00; with Plasmodium falciparum it was 4.99; in the data set with RAW264.7, 3.66; with Leishmania donovani [6] it was 5.16. The same compound gave a pIC50 with Leishmania major of 5.10. The Activity entry in data set [7] is reported as “Non-toxic”.
